Test results reported in ChEMBL document CHEMBL4177531, “Cytotoxic Naphthoquinone and Azaanthraquinone Derivatives from an Endophytic Fusarium solani” (J Nat Prod, 2017).

Tests used:
HeLa = assay: Cytotoxicity against human HeLa cells assessed as reduction in cell viability incubated for 96 hrs by MTT assay; type: functional, cell-based
In short: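 HeLa monolayers kept in DMEM with 10% v/v FBS and 2 mM L-glutamine at 37 °C under humidified 5% CO2. Cells were seeded at 5000–20 000 per well and preincubated 24 h. Compound was added in triplicate, with doxorubicin as positive control. After 96 h continuous exposure, viability was read by MTT absorbance at 570 nm. IC50 came from dose–response analysis.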

MDA-MB-231 = assay: Cytotoxicity against human MDA-MB-231 cells assessed as reduction in cell viability incubated for 96 hrs by MTT assay; type: functional, cell-based; conditions: MDA-MB-231, 96 h
In short: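 Triple-negative breast line MDA MB231 was grown as monolayer at 37 °C under humidified 5% CO2 and plated at 5000–20 000 cells/well depending on line. After 24 h, compound was added in triplicate, with doxorubicin as positive control. Cells were exposed continuously for 96 h, then MTT colorimetry read at 570 nm. IC50 came from dose–response fitting.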

MIA PaCa-2 = assay: Cytotoxicity against human MIAPaCa2 cells assessed as reduction in cell viability incubated for 96 hrs by MTT assay; type: functional, cell-based; conditions: MIA PaCa-2, 96 h
In short: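 Pancreatic adenocarcinoma MIA PaCa2 cells were cultured in DMEM plus 2 mM L-glutamine and 10% FBS at 37 °C, 5% CO2. Cells were seeded at 5000–20 000 per well and rested 24 h, then dosed in triplicate for 96 h continuous exposure, with doxorubicin as positive control. Read-out was MTT absorbance at 570 nm; IC50 was derived by dose–response analysis.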

NCI-H1975 = assay: Cytotoxicity against human NCI-H1975 cells assessed as reduction in cell viability incubated for 96 hrs by MTT assay; type: functional, cell-based; conditions: NCI-H1975, 96 h
In short: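 NSCLC NCI H1975 cells were maintained in RPMI 1640 with 10% v/v FBS and 1% penicillin–streptomycin at 37 °C, humidified 5% CO2. Cells were seeded at 5000–20 000 per well, given 24 h, then dosed in triplicate for 96 h with doxorubicin as positive control. Viability was measured by MTT at 570 nm, and IC50 was obtained from dose–response curves.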

WI-38 = assay: Cytotoxicity against human WI38 cells assessed as reduction in cell viability incubated for 96 hrs by MTT assay; type: cell-based; conditions: WI-38, 96 h
In short: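 WI 38 cells were grown in DMEM with 2 mM L-glutamine, 1× nonessential amino acids, 1% penicillin–streptomycin and 15% FBS at 37 °C, 5% CO2. Cells were plated at 5000–20 000 per well, then 24 h later dosed in triplicate and exposed continuously for 96 h. Read-out was MTT absorbance at 570 nm, with IC50 from dose–response analysis.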

`COc1cc(O)c2c(c1)C(=O)C1=C(COC(C)(O)C1)C2=O` (stereo not given) was tested. Which IC50 (HeLa) did it give?
The IC50 was 10300 nM.

What about the IC50 (MDA-MB-231) of the same compound?
Its IC50 is 30700 nM.

And the IC50 (MIA PaCa-2)?
Its IC50 is 20500 nM.

What about the IC50 (NCI-H1975) of the same compound?
Its IC50 is 27700 nM.

And the IC50 (WI-38)?
The IC50 was 54300 nM.

With `COc1cccc2c1C(=O)c1c(O)c3c(c(O)c1C2=O)C[C@@](O)(C(=O)CO)C[C@@H]3O[C@H]1C[C@H](N)[C@H](O)[C@H](C)O1` [DOXORUBICIN] as the compound, how does the IC50 (HeLa) read?
Its IC50 is 50 nM.

And the IC50 (MDA-MB-231)?
The IC50 was 70 nM.

What about the IC50 (MIA PaCa-2) of the same compound?
Its IC50 is 40 nM.

What about the IC50 (NCI-H1975) of the same compound?
The IC50 was 30 nM.

And the IC50 (WI-38)?
Its IC50 is 350 nM.

Which IC50 (HeLa) does the source give for `COc1c(O)cc(O)c2c1C(=O)c1cc(C)ncc1C2=O` here?
Its IC50 is 710 nM.

And the IC50 (MDA-MB-231)?
The IC50 was 730 nM.

And the IC50 (MIA PaCa-2)?
Its IC50 is 640 nM.

What about the IC50 (NCI-H1975) of the same compound?
Its IC50 is 340 nM.

And the IC50 (WI-38)?
Its IC50 is 6420 nM.

Which IC50 (HeLa) does the source give for `COc1cc(O)cc2c1C(=O)c1cnc(C)cc1C2=O` here?
Its IC50 is 960 nM.

And the IC50 (MDA-MB-231)?
The IC50 was 1510 nM.

What about the IC50 (MIA PaCa-2) of the same compound?
The IC50 was 980 nM.

And the IC50 (NCI-H1975)?
The IC50 was 610 nM.

And the IC50 (WI-38)?
The IC50 was 5840 nM.
